Compound activity as filed in PubChem BioAssay.
RGS4 pot: RGS4 potentiators or activators, primary screen, cell-based, HEK293 M3R inducible RGS4, calcium flux; B-score at 10 µM; carbachol calcium flux Fluo4; stronger effect = lower value; actives 0.92% (n = 310,000); AID 463111, 2010;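 active means B-score of the integrated calcium signal more than 4 SD below the library mean, with starting fluorescence not abnormally high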;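 further: negative B-score means reduced calcium response which marks RGS4 activation or potentiation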
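Also added: carbachol at ECmax as muscarinic agonist stimulus; Assay system: HEK293 cells with stable M3R and inducible RGS4; Timing: overnight RGS4 induction, 30 min dye load 37 °C, 20 min compound RT; Measured by: Fluo4-AM (2 µM) calcium-flux fluorescence, kinetic read.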
MrgX1 ag: agonists of human MrgX1 receptor, primary screen, HEK293 cells, Fluo-4 calcium flux | Mas-related G-protein coupled receptor member X1 (Homo sapiens), Q96LB2 | Fluo-4 calcium fluorescence, agonist mode; stronger effect = higher value | B-score at 10 µM | actives 0.44% (n = 310,000);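 active means calcium response B-score plate-corrected fluorescence ratio at least 3 library SD, with starting fluorescence B-score inside 5 SD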
Target sequence (Q96LB2 whole entry, looked up): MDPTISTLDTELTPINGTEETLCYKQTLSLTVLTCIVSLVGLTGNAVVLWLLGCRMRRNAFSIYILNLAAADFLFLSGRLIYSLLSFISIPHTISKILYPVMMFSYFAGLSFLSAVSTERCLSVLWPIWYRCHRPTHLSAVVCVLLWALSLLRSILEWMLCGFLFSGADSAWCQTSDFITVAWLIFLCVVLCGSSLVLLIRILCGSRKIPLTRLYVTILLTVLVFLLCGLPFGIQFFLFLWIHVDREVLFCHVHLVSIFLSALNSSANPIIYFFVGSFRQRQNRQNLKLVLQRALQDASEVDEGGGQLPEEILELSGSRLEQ
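System: HEK293 cells stably expressing human MrgX1 receptor; Dosing: test compound in the initial addition of three; Schedule: overnight plating, then 30 min 37 °C plus 30 min room-temperature dye loading; Detection: kinetic calcium dye fluorescence, Fluo-4 NW; Controls: per-plate positive and negative controls for Z′ factor.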
MrgX1 antagonist: antagonists of human MrgX1 receptor, primary screen, HEK293 cells, Fluo-4 calcium flux. AID 588676, 2011. B-score at 10 µM. actives 1.3% (n = 310,000). Mas-related G-protein coupled receptor member X1 (Homo sapiens), Q96LB2. BAM8-22 antagonism; stronger effect = lower value;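 active means calcium-response B-score plate-corrected more than 3 library SD below zero, starting fluorescence within 5 deviations, no agonist response on first addition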;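 further: peak minus trough fluorescence over baseline after final BAM8-22 challenge near maximal dose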
KCC2 mod: KCC2 cotransporter modulators, thallium flux, primary screen, cell-based, HEK293 KCC2, FluoZin-2 fluorescence, MLSMR; Solute carrier family 12 member 5 (Homo sapiens), Q9H2X9; KCC2 cells, thallium flux FluoZin-2 fluorescence; B-score of Tl+ flux slope (higher = more flux/activation; lower = inhibition) at 10 µM; actives 2.2% (n = 190,000); AID 1456, 2008;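 active means thallium flux slope and its plate-corrected score both differing from the plate sample mean at a set confidence after two filtering rounds, in either direction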;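 further: slope of fluorescence scaled to starting intensity during 10 to 20 s after thallium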
RGS4 block: RGS4 inhibitors, primary screen, cell-based, HEK293 M3R inducible RGS4, calcium flux; Regulator of G-protein signaling 4 (Homo sapiens), P49798; actives 0.45% (n = 310,000); Fluo-4 calcium flux; stronger effect = higher value; triggered by carbachol at its EC20; B-score at 10 µM;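 active means B-score, a plate-corrected calcium signal, over three deviations above library mean, with baseline fluorescence within five deviations of library mean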;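 further: RGS4 expression induced by doxycycline in cells with stable M3 receptor; B-score is computed from the integrated fluorescence ratio over baseline after carbachol; higher B-score means a larger calcium signal and so more RGS4 inhibition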
Target sequence (P49798 whole entry, looked up): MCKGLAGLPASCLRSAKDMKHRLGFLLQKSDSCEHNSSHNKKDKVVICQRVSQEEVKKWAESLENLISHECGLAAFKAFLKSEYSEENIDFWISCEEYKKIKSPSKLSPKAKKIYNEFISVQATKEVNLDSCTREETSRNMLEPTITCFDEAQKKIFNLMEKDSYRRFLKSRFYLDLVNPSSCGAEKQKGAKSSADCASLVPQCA
MrgX1 PAM: positive allosteric modulators of MrgX1, primary screen, HEK293 cells, Fluo-4 calcium flux; Mas-related G-protein coupled receptor member X1 (Homo sapiens), Q96LB2; FDSS; stronger effect = higher value; B-score at 10 µM; actives 0.63% (n = 310,000); AID 588675, 2011;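 active means plate-corrected calcium response at least 3 library SD above typical, normal starting fluorescence, not activating the receptor alone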;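 further: compound read alongside a low EC10 to EC30 dose of BAM8-22 agonist; peak minus trough fluorescence over baseline measured at the second addition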
MrgX1 ant reconf: MrgX1 receptor antagonists, duplicate retest, confirmation, HEK293 cells, Fluo-4 calcium flux; BAM8-22 calcium flux; stronger effect = lower value; remaining BAM8-22 calcium response % of control (stronger effect = lower value), % at 10 µM; actives 19% (n = 2,300); shares compounds with MrgX1 antagonist; AID 602420, 2012;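 active means remaining agonist calcium response no higher than 100% minus 3 SD of agonist-only control wells, with starting fluorescence near control levels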;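 further: agonist BAM8-22 given at a near maximal EC90 to ECmax level; peak minus minimum fluorescence divided by baseline after agonist addition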
HEK293 Ca flux: nonspecific calcium signal in parental HEK293, confirmation, counter-screen for MrgX1 antagonist project, parental HEK293 cells, Fluo-4 calcium flux; shares compounds with MrgX1 antagonist; Fluo-4 calcium fluorescence, FDSS; fluorescence ratio F(max-min)/F0 at 10 µM; actives 2% (n = 4,000);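 active means duplicate-averaged calcium fluorescence ratio at least three times the standard deviation of buffer wells, a nonspecific response in parental cells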
HEK293 Ca counter: calcium response in parental HEK293 cells, primary screen, counter-screen for MrgX1 allosteric activator project, cell-based, Fluo-4 calcium flux, duplicate. shares compounds with MrgX1 antagonist. Fluo-4 fluorescence ratio; stronger effect = higher value. fluorescence ratio F(max-min)/F0 at 10 µM. actives 0.4% (n = 4,000). AID 624114, 2012;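 active means calcium fluorescence ratio, averaged over duplicates, at least 3 SD of the buffer-well ratio, meaning a nonspecific response in receptor-free cells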;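 further: untransfected parental HEK293 lacking MrgX1 used as counterscreen for MrgX1 allosteric activators; fluorescence change taken during the second addition on a kinetic imager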
HEK293 Ca cntr2: calcium response in parental HEK293 cells, primary screen, counter-screen for MrgX1 agonist project, cell-based, Fluo-4 calcium flux, duplicate, agonist mode. shares compounds with MrgX1 antagonist. Fluo-4 calcium fluorescence (FDSS); stronger effect = higher value. fluorescence ratio F(max-min)/F0 at 10 µM. actives 8.7% (n = 4,000). AID 624115, 2012;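 active means calcium fluorescence ratio at least three times the spread of buffer wells, meaning a non-specific response in parental cells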
* marks the source's active call; other numbers are inactive results; i = inactive; . = not tested or not shown; ! = not confirmed by another sample. Hits are enriched below; roughly 4.7% of the tested compounds scored in any of these assays.

SMILES	RGS4 pot	MrgX1 ag	MrgX1 antagonist	KCC2 mod	RGS4 block	MrgX1 PAM	MrgX1 ant reconf	HEK293 Ca flux	HEK293 Ca counter	HEK293 Ca cntr2
Cc1ccc(-n2cc(S(=O)(=O)c3ccc(C)cc3)[nH]c2=O)cc1	i	i	-4.8*	-0.28	i	i	i	i	i	i
COc1cc(/C=C2\SC(=Nc3ccccc3)N(Cc3ccco3)C2=O)ccc1OC(C)C(=O)O (centres undefined)	i	i	i	-0.84	i	i	.	.	.	.
O=C(Nc1ccncc1)c1ccc(NS(=O)(=O)c2ccc3[nH]c(=O)[nH]c3c2)cc1	i	i	i	.	i	i	.	.	.	.
Cc1ccc(C)c(NC(=O)Nn2cnnc2)c1	i	i	i	.	i	i	.	.	.	.
O=C(c1ccccc1-c1ccccc1)N1CCCCC1	i	i	-5.2*	-0.015	i	i	i	i	i	i
COCCCN1C(=O)c2[nH]nc(-c3ccccc3O)c2C1c1ccc(Cl)cc1 (centres undefined)	i	i	-4.8*	-0.079	i	i	i	i	i	i
Cc1ccc(S(=O)(=O)CCc2nc3ccccc3[nH]2)cc1C	i	i	-4.7*	0.79	i	i	i	i	i	i
Cn1c(CC(=O)Nc2ccccc2F)nnc1SCC(=O)Nc1nccs1	i	i	i	.	i	i	.	.	.	.
NC(=O)C1CCN(c2nc3c(S(=O)(=O)c4ccccc4)nnn3c3ccccc23)CC1	i	i	i	.	i	i	.	.	.	.
CCOCCCNC(=S)N1CCN(c2nc(-c3ccc(F)cc3)cs2)CC1	i	i	-6.4*	.	i	i	71%*	i	i	i
O=C(NCc1ccco1)Nc1cccc([N+](=O)[O-])c1	i	.	.	1.2	i	.	.	.	.	.
Cc1ccccc1Nc1nnc(SCC(=O)Nc2ncc(C(F)(F)F)cc2Cl)s1	i	i	i	-1.7	i	i	.	.	.	.
C=C(C)COc1ccc(-c2nc(N)ncc2Oc2ccc(OC)cc2)c(O)c1	i	i	-4.6*	1	i	i	i	i	i	i
Cc1cccc(NC(=O)CNC(=O)c2ccc3c(c2)OCO3)n1	i	i	-9.4*	.	i	i	i	i	i	i
Cc1cccc(OCC(=O)NCc2ccc(F)cc2)c1	i	i	i	.	i	i	.	.	.	.
CC(C(=O)Nc1ccccn1)N1C(=O)c2ccccc2S1(=O)=O (centres undefined)	i	i	i	.	i	i	.	.	.	.
